Assay results as given in ChEMBL document CHEMBL1128398, “Structure-activity relationship of alpha-galactosylceramides against B16-bearing mice” (1995).

What was measured:
[1] = species: Mus musculus; assay: Lymphocyte Proliferation Stimulatory effect on Allogenic MLR at 1 ng/tritium-thymidine) uptake (percent of control); type: functional
Summary of the method: (§1)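 Responders were BALB/c spleen cells and stimulators were C57BL/6 spleen cells pretreated with MMC (50 μg/mL, 30 min). Both were plated at 1 × 10^5 cells in 10% FCS RPMI 1640, with compounds added at plating. Culture was at 37 °C in 5% CO2 for 2–3 days, then a 6 h [3H]TdR pulse with scintillation counting. Run in triplicate.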

[2] = species: Mus musculus; assay: Lymphocyte Proliferation Stimulatory effect on Allogenic MLR at 0.1 ng/mL and measured for [3H]TdR (tritium-thymidine) uptake (percent of control); type: functional; summary of the method: as §1
[3] = species: Homo sapiens; assay: Lymphocyte Proliferation Stimulatory effect on human umbilical cord blood at 100 ng/mL and measured for [3H]TdR (tritium-thymidine) uptake (percent of control); type: functional
Summary of the method: (§2)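 Mononuclear cells were isolated from human peripheral blood or umbilical cord blood and plated at 1 × 10^5 cells/well in RPMI 1640 with 10% autologous plasma, with compound. After 4 days of incubation, a 6 h [3H]TdR pulse was given and uptake was counted by scintillation. Run in triplicate.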

[4] = test system: B16; assay: Tumor Growth Inhibitory effect (TGIR) on mice subcutaneously inoculated with B16 cells (compound alone (single)); type: functional, Mus musculus; parameters: concentration or dose not given beside the values
Summary of the method: (§3)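 Groups of six female BDF1 mice received B16 melanoma (1 × 10^6 cells/mouse) s.c. on day 0. AGL analogues were given i.v. at 100 μg/kg on days 1, 5 and 9, and MMC at 5 mg/kg i.p. on day 1; controls were untreated. Tumor volume (length × width × height/2, by callipers) was read on days 8, 12, 16 and 20. TGIR = [1 − mean test volume/mean control volume] × 100, and the maximum value is reported.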

[5] = test system: B16; assay: Tumor Growth Inhibitory effect (TGIR) on mice subcutaneously inoculated with B16 cells (compound plus MMC); type: functional, Mus musculus; parameters: concentration or dose not given beside the values; summary of the method: as §3
[6] = species: Homo sapiens; assay: Lymphocyte Proliferation Stimulatory effect on human umbilical cord blood at 1 ng/mL and measured for [3H]TdR (tritium-thymidine) uptake (percent of control); type: functional; summary of the method: as §2
[7] = test system: B16; assay: Tumor Growth Inhibitory effect (TGIR) on mice subcutaneously inoculated with B16 cells (chemotherapeutic agent, mitomycin C (MMC)); type: functional, Mus musculus; parameters: concentration or dose not given beside the values; summary of the method: as §3
[8] = species: Mus musculus; assay: Lymphocyte Proliferation Stimulatory effect on Allogenic MLR at 100 ng/mL and measured for [3H]-TdR (tritium-thymidine) uptake (percent of control); type: functional; summary of the method: as §1
[9] = species: Homo sapiens; assay: Lymphocyte Proliferation Stimulatory effect on human peripheral blood at 10 ng/mL and measured for [3H]TdR (tritium-thymidine) uptake (percent of control); type: functional; summary of the method: as §2
[10] = species: Homo sapiens; assay: Lymphocyte Proliferation Stimulatory effect on human umbilical cord blood at 10 ng/mL and measured for [3H]TdR (tritium-thymidine) uptake (percent of control); type: functional; summary of the method: as §2
[11] = species: Homo sapiens; assay: Lymphocyte Proliferation Stimulatory effect on human peripheral blood at 100 ng/mL and measured for [3H]TdR (tritium-thymidine) uptake (percent of control); type: functional; summary of the method: as §2
[12] = species: Mus musculus; assay: Lymphocyte Proliferation Stimulatory effect on Allogenic MLR at 10 ng/mL and measured for [3H]TdR (tritium-thymidine) uptake (percent of control); type: functional; summary of the method: as §1
[13] = species: Homo sapiens; assay: Lymphocyte Proliferation Stimulatory effect on human peripheral blood at 1 ng/mL and measured for [3H]TdR (tritium-thymidine) uptake (percent of control); type: functional; summary of the method: as §2

Molecule `CCCCCCCCCCCCCCCCCCCCCCCCCC(=O)N[C@@H](CO[C@H]1O[C@H](CO)[C@H](O)[C@H](O)[C@H]1O)[C@H](O)[C@H](O)CCCCCCCCCCCCCC` [RGI-7000] has a Control [1] of 200%, a Control [2] of 125% and a Control [3] of 581%. The Control [4] was 53.8%, the Control [5] was 86.7% and the Control [6] was 398%. The “Tumor growth inhibition ratio (max TGIR)” value [7] was 67.6%, the Control [8] was 283% and the Control [9] was 389%. For the same molecule, the Control [10] was 663%, the Control [11] was 590% and the Control [12] was 251%. The Control [13] was 356%.
